{"source": "ChEMBL document CHEMBL1136806", "about": "“Synthesis and in vitro and in vivo antimalarial activity of N1-(7-chloro-4-quinolyl)-1,4-bis(3-aminopropyl)piperazine derivatives” (J Med Chem, 2003)", "key": {"MRC5 [1]": {"test_system": "MRC5", "test": "Cytotoxicity was tested on human diploid embryonic lung cell line (MRC-5) (in vitro)", "assay_type": "functional"}, "Plasmodium falciparum [2]": {"test_system": "Plasmodium falciparum", "test": "In vitro antimalarial activity against Plasmodium falciparum FcB1", "assay_type": "functional, organism-based", "how_it_was_run": "(§1)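 Asynchronous P. falciparum FcB1 cultures in human erythrocytes (0.5% parasitemia, 1% hematocrit) were exposed to serial dilutions for 24 h at 37 °C. [3H]-hypoxanthine was then added. Incorporation was compared with drug-free controls, DMSO ≤0.1%. IC50 came from the concentration–response curve, reported as mean ± SD of three experiments.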"}, "MRC5 [3]": {"test_system": "MRC5", "test": "Cytotoxicity of compound was tested on human diploid embryonic lung cell line (MRC-5)", "assay_type": "functional"}, "[4]": {"test": "Vacuolar accumulation ratio was determined", "assay_type": "functional", "how_it_was_run": "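Calculated, not measured: Henderson–Hasselbalch-derived equation using predicted pKa values, assuming vacuolar pH 5.0 and external pH 7.4.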"}, "[5]": {"test": "Partition coefficient was determined by dividing the concentration of compound in 1-octanol by concentration in aqueous phase at pH 7.4", "assay_type": "physicochemical", "details": "1-octanol/aqueous phase, read-out: Log D7.4"}, "[6]": {"test": "Partition coefficient was determined by dividing the concentration of compound in 1-octanol by concentration in aqueous phase at pH 5.0", "assay_type": "physicochemical", "details": "1-octanol/aqueous phase, read-out: Log D5.0"}, "Plasmodium falciparum [7]": {"test_system": "Plasmodium falciparum", "test": "Antimalarial activity against Plasmodium falciparum FcB1", "assay_type": "functional, organism-based", "how_it_was_run": "as §1"}}}
{"smiles": "Clc1ccc2c(NCCCN3CCN(CCCN(CCc4ccccc4)CCc4ccccc4)CC3)ccnc2c1", "values": [{"measurement": "CC50", "setting": "MRC5 [1]", "result": 1000, "unit": "nM"}, {"measurement": "IC50", "setting": "Plasmodium falciparum [2]", "result": 26.2, "unit": "nM"}]}
{"smiles": "CCN(CC)CCCC(C)Nc1ccnc2cc(Cl)ccc12", "note": "(stereo not drawn) [CHLOROQUINE]", "values": [{"measurement": "CC50", "setting": "MRC5 [3]", "result": 50000, "unit": "nM"}, {"measurement": "VAR", "setting": "[4]", "result": 53600}]}
{"smiles": "CCCCN(CCCC)CCCN1CCN(CCCNc2ccnc3cc(Cl)ccc23)CC1", "values": [{"measurement": "logD", "setting": "[5]", "result": 1.92}, {"measurement": "logD", "setting": "[6]", "result": -1.75}]}
{"smiles": "O=C(NCCCN1CCN(CCCNc2ccnc3cc(Cl)ccc23)CC1)C1CC1", "values": [{"measurement": "logD", "setting": "[5]", "result": "> 2.78"}, {"measurement": "logD", "setting": "[6]", "result": -0.23}]}
{"smiles": "O=C(Cc1ccccc1)NCCCN1CCN(CCCNc2ccnc3cc(Cl)ccc23)CC1", "values": [{"measurement": "CC50", "setting": "MRC5 [1]", "result": 4000, "unit": "nM"}, {"measurement": "IC50", "setting": "Plasmodium falciparum [2]", "result": 67.4, "unit": "nM"}]}
{"smiles": "O=C(NCCCN1CCN(CCCNc2ccnc3cc(Cl)ccc23)CC1)c1cccc(Oc2ccccc2)c1", "values": [{"measurement": "CC50", "setting": "MRC5 [1]", "result": 5000, "unit": "nM"}, {"measurement": "IC50", "setting": "Plasmodium falciparum [2]", "result": 20.8, "unit": "nM"}, {"measurement": "VAR", "setting": "[4]", "result": 29500}]}
{"smiles": "O=C(NCCCN1CCN(CCCNc2ccnc3cc(Cl)ccc23)CC1)c1ccc([N+](=O)[O-])cc1", "values": [{"measurement": "logD", "setting": "[5]", "result": "> 2.78"}, {"measurement": "logD", "setting": "[6]", "result": 0.31}]}
{"smiles": "COc1ccc(CN(CCCN2CCN(CCCNc3ccnc4cc(Cl)ccc34)CC2)Cc2ccc(OC)cc2)cc1", "values": [{"measurement": "CC50", "setting": "MRC5 [1]", "result": 1000, "unit": "nM"}, {"measurement": "IC50", "setting": "Plasmodium falciparum [2]", "result": 9.6, "unit": "nM"}]}
{"smiles": "Clc1ccc2c(NCCCN3CCN(CCCNCCc4ccccc4)CC3)ccnc2c1", "values": [{"measurement": "CC50", "setting": "MRC5 [1]", "result": 5000, "unit": "nM"}, {"measurement": "IC50", "setting": "Plasmodium falciparum [2]", "result": 18.5, "unit": "nM"}]}
{"smiles": "Clc1ccc2c(NCCCN3CCN(CCCNc4ccnc5cc(Cl)ccc45)CC3)ccnc2c1", "values": [{"measurement": "CC50", "setting": "MRC5 [3]", "result": "< 1000", "unit": "nM"}, {"measurement": "IC50", "setting": "Plasmodium falciparum [7]", "result": 23, "unit": "nM"}]}
{"smiles": "COc1ccc(C(=O)NCCCN2CCN(CCCNc3ccnc4cc(Cl)ccc34)CC2)cc1", "values": [{"measurement": "CC50", "setting": "MRC5 [1]", "result": 4000, "unit": "nM"}, {"measurement": "IC50", "setting": "Plasmodium falciparum [2]", "result": 20.2, "unit": "nM"}]}
{"smiles": "CCCC(=O)NCCCN1CCN(CCCNc2ccnc3cc(Cl)ccc23)CC1", "values": [{"measurement": "logD", "setting": "[5]", "result": 1.06}]}
{"smiles": "Clc1ccc2c(NCCCN3CCN(CCCN(CC4CC4)CC4CC4)CC3)ccnc2c1", "values": [{"measurement": "logD", "setting": "[5]", "result": 1.16}, {"measurement": "logD", "setting": "[6]", "result": "< -2.78"}]}
{"smiles": "Clc1ccc2c(NCCCN3CCN(CCCNCc4ccnc5ccccc45)CC3)ccnc2c1", "values": [{"measurement": "CC50", "setting": "MRC5 [1]", "result": 1200, "unit": "nM"}, {"measurement": "IC50", "setting": "Plasmodium falciparum [2]", "result": 74.1, "unit": "nM"}]}
